Assay results as given in ChEMBL document CHEMBL4402601, “Discovery of a Silicon-Containing Pan-Genotype Hepatitis C Virus NS5A Inhibitor” (J Med Chem, 2020).

Key:
Hepatitis C virus [1] = assay: Antiviral activity against Hepatitis C virus subtype 6a subgenomic replicon expressing NS5A infected in human HuH7 cells assessed as reduction in viral replication incubated for 3 days by luciferase reporter gene assay; assay type: functional, organism-based, Hepacivirus hominis; conditions: Huh-7, 72 h
In short: (§1)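 HCV replicon cell assay; inhibition of replication read as decrease in luciferase signal. Percent inhibition computed at each compound concentration; EC50 (pM) from nonlinear regression fit to a 4-parameter logistic equation. Values are means of triplicate wells, with each experiment run at least twice.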

Hepatitis C virus [2] = assay: Antiviral activity against Hepatitis C virus subtype 1b Con1 subgenomic replicon expressing NS5A infected in human HuH7 cells assessed as reduction in viral replication incubated for 3 days by luciferase reporter gene assay; assay type: functional, organism-based, Hepacivirus hominis; conditions: subtype 1b Con1, Huh-7, 72 h; in short: as §1
Hepatitis C virus [3] = assay: Antiviral activity against Hepatitis C virus subtype 1a H77 subgenomic replicon expressing NS5A infected in human HuH7 cells assessed as reduction in viral replication incubated for 3 days by luciferase reporter gene assay; assay type: functional, organism-based, Hepacivirus hominis; conditions: subtype 1a H77, Huh-7, 72 h; in short: as §1
Hepatitis C virus [4] = assay: Antiviral activity against Hepatitis C virus subtype 3a subgenomic replicon expressing NS5A infected in human HuH7 cells assessed as reduction in viral replication incubated for 3 days by luciferase reporter gene assay; assay type: functional, organism-based, Hepacivirus hominis; conditions: Huh-7, 72 h; in short: as §1
Hepatitis C virus [5] = assay: Potency index, ratio of EC50 of to EC50 of compound for antiviral activity against Hepatitis C virus subtype 6a subgenomic replicon expressing NS5A infected in human HuH7 cells assessed as reduction in viral replication incubated for 3 days by luciferase reporter gene assay; assay type: functional, Hepacivirus hominis
[6] = Metabolic stability in human liver microsomes assessed as compound remaining at 1 uM incubated for 60 mins by UPLC-MS/MS analysis; assay type: ADME, Microsome; conditions: read-out: Stability
In short: (§2)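 Pooled mouse, rat or human liver microsomes (0.5 mg/mL) with 1 μM compound, 1 mM NADPH, 5 mM MgCl₂ and 100 mM potassium phosphate pH 7.4. Pre-incubated 5 min at 37 °C, started with NADPH, then run 60 min at 37 °C. Quenched with ice-cold acetonitrile containing internal standard; parent remaining measured by UPLC-MS/MS.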

[7] = Metabolic stability in rat liver microsomes assessed as compound remaining at 1 uM incubated for 60 mins by UPLC-MS/MS analysis; assay type: ADME, Microsome; conditions: read-out: Stability; in short: as §2
[8] = Metabolic stability in mouse liver microsomes assessed as compound remaining at 1 uM incubated for 60 mins by UPLC-MS/MS analysis; assay type: ADME, Microsome; conditions: read-out: Stability; in short: as §2
[9] = Drug distribution in rat plasma at 10 mg/kg, po incubated for 8 hrs by UPLC-MS/MS analysis; assay type: ADME, organism-based
In short: (§3)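 Oral dosing in mice and rats; compound measured in plasma and liver by UPLC-MS/MS at each time point, n = 3 (mean ± SD). LPR is mean liver concentration divided by mean plasma concentration.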

[10] = Drug distribution in rat liver at 10 mg/kg, po incubated for 8 hrs by UPLC-MS/MS analysis; assay type: ADME, organism-based; conditions: read-out: Drug uptake; in short: as §3
[11] = Drug distribution in mouse plasma at 10 mg/kg, po incubated for 24 hrs by UPLC-MS/MS analysis; assay type: ADME, organism-based; in short: as §3
[12] = Drug distribution in rat plasma at 10 mg/kg, po incubated for 3 hrs by UPLC-MS/MS analysis; assay type: ADME, organism-based; in short: as §3
[13] = Ratio of drug distribution in rat liver to drug distribution in rat plasma measured after 8 hrs by UPLC-MS/MS analysis; assay type: ADME, cell-free; in short: as §3
[14] = Ratio of drug distribution in mouse liver to drug distribution in mouse plasma measured after 24 hrs by UPLC-MS/MS analysis; assay type: ADME, cell-free; in short: as §3
[15] = Drug distribution in rat liver at 10 mg/kg, po incubated for 3 hrs by UPLC-MS/MS analysis; assay type: ADME, organism-based; conditions: read-out: Drug uptake; in short: as §3
[16] = Drug distribution in mouse plasma at 10 mg/kg, po incubated for 0.5 hrs by UPLC-MS/MS analysis; assay type: ADME, organism-based; in short: as §3
[17] = Drug distribution in rat liver at 10 mg/kg, po incubated for 0.5 hrs by UPLC-MS/MS analysis; assay type: ADME, organism-based; conditions: read-out: Drug uptake; in short: as §3
[18] = Drug distribution in mouse liver at 10 mg/kg, po incubated for 24 hrs by UPLC-MS/MS analysis; assay type: ADME, organism-based; conditions: read-out: Drug uptake; in short: as §3
[19] = Ratio of drug distribution in mouse liver to drug distribution in mouse plasma measured after 0.5 hrs by UPLC-MS/MS analysis; assay type: ADME, cell-free; in short: as §3
[20] = Drug distribution in mouse plasma at 10 mg/kg, po incubated for 3 hrs by UPLC-MS/MS analysis; assay type: ADME, organism-based; in short: as §3
[21] = Ratio of drug distribution in rat liver to drug distribution in rat plasma measured after 0.5 hrs by UPLC-MS/MS analysis; assay type: ADME, cell-free; in short: as §3
[22] = Drug distribution in mouse liver at 10 mg/kg, po incubated for 3 hrs by UPLC-MS/MS analysis; assay type: ADME, organism-based; conditions: read-out: Drug uptake; in short: as §3
[23] = Ratio of drug distribution in mouse liver to drug distribution in mouse plasma measured after 3 hrs by UPLC-MS/MS analysis; assay type: ADME, cell-free; in short: as §3
[24] = Drug distribution in mouse liver at 10 mg/kg, po incubated for 0.5 hrs by UPLC-MS/MS analysis; assay type: ADME, organism-based; conditions: read-out: Drug uptake; in short: as §3
[25] = Drug distribution in rat plasma at 10 mg/kg, po incubated for 0.5 hrs by UPLC-MS/MS analysis; assay type: ADME, organism-based; in short: as §3
[26] = Ratio of drug distribution in rat liver to drug distribution in rat plasma measured after 3 hrs by UPLC-MS/MS analysis; assay type: ADME, cell-free; in short: as §3

Structure (SMILES)	EC50 (Hepatitis C virus [1]) [nM]	EC50 (Hepatitis C virus [2]) [pM]	EC50 (Hepatitis C virus [3]) [pM]	EC50 (Hepatitis C virus [4]) [pM]	other results
COC(=O)N[C@H](C(=O)N1CCC[C@H]1C(=O)Nc1ccc([C@@H]2CC[C@@H](c3ccc(NC(=O)[C@@H]4CCCN4C(=O)[C@@H](NC(=O)OC)C(C)C)cc3)N2c2cc(F)c(N3CC[Si](C)(C)CC3)c(F)c2)cc1)C(C)C	0.088	0.4	0.9	11	
COC(=O)N[C@H](C(=O)N1CCC[C@H]1C(=O)Nc1ccc([C@@H]2CC[C@@H](c3ccc(NC(=O)[C@@H]4CCCN4C(=O)[C@@H](NC(=O)OC)C(C)C)cc3)N2c2ccc(N3CC[Si](C)(C)CC3)c(F)c2)cc1)C(C)C	0.182	0.4	0.8	8.8	
COC(=O)N[C@H](C(=O)N1CCC[C@H]1C(=O)Nc1ccc([C@@H]2CC[C@@H](c3ccc(NC(=O)[C@@H]4CCCN4C(=O)[C@@H](NC(=O)OC)[C@@H](C)OC)cc3)N2c2ccc([Si](C)(C)C)cc2)cc1)[C@@H](C)OC	0.247	1.6	12	7	
COC(=O)N[C@H](C(=O)N1CCC[C@H]1C(=O)Nc1ccc([C@H]2CC[C@H](c3ccc(NC(=O)[C@@H]4CCCN4C(=O)[C@@H](NC(=O)OC)C(C)C)cc3)N2c2cc(F)c(N3CC[Si](C)(C)CC3)c(F)c2)cc1)C(C)C	0.463	0.4	0.9	37	
CC[Si](CC)(CC)c1ccc(N2[C@H](c3ccc(NC(=O)[C@@H]4CCCN4C(=O)[C@@H](NC(=O)OC)[C@@H](C)OC)cc3)CC[C@H]2c2ccc(NC(=O)[C@@H]3CCCN3C(=O)[C@@H](NC(=O)OC)[C@@H](C)OC)cc2)cc1	0.121	1	2.3	2	Ratio EC50 (Hepatitis C virus [5]): 7
COC(=O)N[C@H](C(=O)N1CCC[C@H]1C(=O)Nc1ccc([C@H]2CC[C@H](c3ccc(NC(=O)[C@@H]4CCCN4C(=O)[C@@H](NC(=O)OC)C(C)C)cc3)N2c2ccc(N3CC[Si](C)(C)CC3)c(F)c2)cc1)C(C)C	0.831	0.5	0.8	51	
COC(=O)N[C@H](C(=O)N1CCC[C@H]1C(=O)Nc1ccc([C@H]2CC[C@H](c3ccc(NC(=O)[C@@H]4CCCN4C(=O)[C@@H](NC(=O)OC)[C@@H](C)OC)cc3)N2c2ccc(N3CC[Si](C)(C)CC3)c(F)c2)cc1)[C@@H](C)OC	0.454	16	65	14	
COC(=O)N[C@H](C(=O)N1CCC[C@H]1C(=O)Nc1ccc([C@@H]2CC[C@@H](c3ccc(NC(=O)[C@@H]4CCCN4C(=O)[C@@H](NC(=O)OC)[C@@H](C)OC)cc3)N2c2ccc([Si](C)(C)C(C)(C)C)cc2)cc1)[C@@H](C)OC	0.08	1.4	7.9	3	Ratio EC50 (Hepatitis C virus [5]): 10
COC(=O)N[C@H](C(=O)N1CCC[C@H]1C(=O)Nc1ccc([C@@H]2CC[C@@H](c3ccc(NC(=O)[C@@H]4CCCN4C(=O)[C@@H](NC(=O)OC)C(C)C)cc3)N2c2ccc(C(C)(C)C)cc2)cc1)C(C)C [OMBITASVIR]					remaining at 1 h, 1 µM [6]: 82.5%; remaining at 1 h, 1 µM [7]: 73.5%; remaining at 1 h, 1 µM [8]: 63.5%
COC(=O)N[C@H](C(=O)N1CCC[C@H]1c1nc2cc([C@@H]3CC[C@@H](c4cc5nc([C@@H]6CCCN6C(=O)[C@@H](NC(=O)OC)[C@@H](C)OC)[nH]c5cc4F)N3c3cc(F)c(N4CCC(c5ccc(F)cc5)CC4)c(F)c3)c(F)cc2[nH]1)[C@@H](C)OC					concentration at 8 h [9]: 30.1 ng/mL; concentration at 8 h [10]: 18.9 ng/g; concentration at 24 h [11]: 718 ng/mL; concentration at 3 h [12]: 96.4 ng/mL; Kp at 8 h [13]: 0.63; Kp at 24 h [14]: 0.11; concentration at 3 h [15]: 102 ng/g; concentration at 0.5 h [16]: 414 ng/mL; concentration at 0.5 h [17]: 155 ng/g; concentration at 24 h [18]: 69.6 ng/g; Kp at 0.5 h [19]: 0.43; concentration at 3 h [20]: 1540 ng/mL; Kp at 0.5 h [21]: 1.5; concentration at 3 h [22]: 193 ng/g; Kp at 3 h [23]: 0.39; concentration at 0.5 h [24]: 94 ng/g; concentration at 0.5 h [25]: 103 ng/mL; Kp at 3 h [26]: 1.1
CC[Si](CC)(CC)c1ccc(N2[C@H](c3ccc(NC(=O)[C@@H]4CCCN4C(=O)[C@@H](NC(=O)OC)C(C)C)cc3)CC[C@H]2c2ccc(NC(=O)[C@@H]3CCCN3C(=O)[C@@H](NC(=O)OC)C(C)C)cc2)cc1	0.817	2.8	11	5.8	
COC(=O)N[C@H](C(=O)N1CCC[C@H]1C(=O)Nc1ccc([C@H]2CC[C@H](c3ccc(NC(=O)[C@@H]4CCCN4C(=O)[C@@H](NC(=O)OC)[C@@H](C)OC)cc3)N2c2cc(F)c(N3CC[Si](C)(C)CC3)c(F)c2)cc1)[C@@H](C)OC	0.114	1.7	12	4.8	
COC(=O)N[C@H](C(=O)N1CCC[C@H]1C(=O)Nc1ccc([C@@H]2CC[C@@H](c3ccc(NC(=O)[C@@H]4CCCN4C(=O)[C@@H](NC(=O)OC)[C@@H](C)OC)cc3)N2c2ccc(N3CC[Si](C)(C)CC3)c(F)c2)cc1)[C@@H](C)OC	0.242	2.9	12	6	
